Biofilm kill mix – mixtures killing C. albicans biofilm; C. albicans biofilm persisters + clotrimazole, fluorescence viability; primary screen in compound mixtures of four per well; inhibition, % at 7.6 µM; 120,000 tested, 0.02% active;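 active = inhibition above 30.3% in the primary screen of four-compound pools, then above 30% when the compound was retested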;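 note: compounds exposed to preformed 24 h biofilms for 48 h; 0% = untreated biofilm control and 100% = clotrimazole plus chlorhexidine kill blank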
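Assay system: C. albicans biofilms / Medium: RPMI/MOPS medium, pH 7.0 / Schedule: biofilm formation 24 h, compound exposure 48 h, 37 °C / Measured by: Alamar Blue fluorescence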
Bim-Mcl-1 – human Bim-Mcl-1 interaction inhibition; Bead-based flow cytometry, Bim peptide-Mcl-1 binding; inhibition, % at 10 µM; 190,000 tested, 0.1% active; AID 1009; in the data active = inhibition above about 40%;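 note: 0% = no compound tracer wells and 100% = peptide blocker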
Target sequence (Q07820 whole entry, looked up): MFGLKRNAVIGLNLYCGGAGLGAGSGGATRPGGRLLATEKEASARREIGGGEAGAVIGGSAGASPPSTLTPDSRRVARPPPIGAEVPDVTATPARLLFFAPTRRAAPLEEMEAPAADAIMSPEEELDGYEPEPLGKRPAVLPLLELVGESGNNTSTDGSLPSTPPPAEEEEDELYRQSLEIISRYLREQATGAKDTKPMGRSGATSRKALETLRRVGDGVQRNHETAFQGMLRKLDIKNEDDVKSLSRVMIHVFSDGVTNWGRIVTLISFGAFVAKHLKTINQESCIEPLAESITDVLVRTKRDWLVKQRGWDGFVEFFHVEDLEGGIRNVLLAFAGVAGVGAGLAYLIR
Calpain2 inh – calpain II (pig) inhibition. purified calpain II, fluorogenic peptide substrate, 30 min. inhibition, % at 16 µM. 220,000 tested, 0.37% active;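 active = inhibition above about 50%, limit read from the data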
Mcl1 Bid PPI – Mcl-1/Bid interaction inhibition; AID 1021; inhibition, % at 21.7 µM; 220,000 tested, 0.97% active; Q07820; TR-FRET Mcl-1/Bid-Dy647 peptide binding, 1536-well;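 active = compounds that cut the binding signal by more than half at the single screening dose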;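 note: His-tagged Mcl-1 with europium anti-His antibody binding Bid BH3 peptide; 0% = Mcl-1 plus peptide wells and 100% = peptide-only wells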
Arbovirus inh – antivirals against arbovirus infection | arbovirus infection cell-based antiviral screen | inhibition, % at 10 µM | 200,000 tested, 0.37% active; in the data active = inhibition above about 30%
Mcl1 Noxa PPI – Mcl-1/Noxa interaction inhibition | Q07820 | TR-FRET Mcl-1/Noxa peptide binding, 2 h | inhibition, % at 21.7 µM | 220,000 tested, 1.5% active;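 active = compounds that cut the protein-peptide binding signal by more than 50% relative to plate controls in a single-dose test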;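 note: His-tagged Mcl-1 with rhodamine Noxa BH3 peptide and terbium anti-His antibody; 0% = Mcl-1 plus Noxa peptide wells and 100% = peptide-only wells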
An asterisk follows results filed as active; . = no result shown. An excerpt weighted towards active compounds, which were near 2.8% of everything screened.

SMILES	Biofilm kill mix	Bim-Mcl-1	Calpain2 inh	Mcl1 Bid PPI	Arbovirus inh	Mcl1 Noxa PPI
Cc1ccc(-c2csc(NC(=O)c3cccc(S(=O)(=O)N4CCN(C)CC4)c3)n2)cc1	.	0	-1	-29	35*	-26
O=C(CSc1ccc2ccccc2n1)c1ccccc1	17	.	15	-12	.	-10
CN1C(=O)C(N=Nc2ccccc2C(=O)O)N(C)C1=S (stereo not drawn)	9	-1	15	53*	21	39
NS(=O)(=O)c1ccc(CCNC(=O)C(=O)C2C(=O)Nc3ccccc32)cc1 (stereo not drawn)	27	.	-1	-10	.	0
CC(=O)Nc1ccc(S(=O)(=O)NC2(C(F)(F)F)C(=O)Nc3c2c(=O)[nH]c(=O)n3Cc2cccnc2)cc1 (stereo not drawn)	13	-2	-8	-79	6	56*
Cc1cc(C(=O)COC(=O)c2cc(O)c3ccccc3c2O)c(C)n1CC1CCCO1 (stereo not drawn)	10	0	-102	37	0	99*
N#C/C(=C\c1cn(-c2ccccc2)nc1-c1cc2ccccc2o1)c1nc2ccccc2[nH]1	9	0	-47	18	-15	59*
CN(C)S(=O)(=O)c1ccc(NC(=O)/C=C/c2ccccc2Cl)cc1	5	-1	-14	-27	-13	3
CC1=NN(C(N)=S)C(=O)C1N=Nc1cccc(C)c1 (stereo not drawn)	15	.	5	-54	.	3
CCC(=O)Nc1ccc(C(=O)Cn2nc(C(=O)O)c3ccccc3c2=O)cc1	.	0	-319	-20	4	56*
CC(C)C[C@H](NC(=O)c1[nH]cnc1C(=O)N[C@@H](C)c1ccccc1)C(=O)OCc1ccccc1	-2	.	56*	-41	.	-101
CCN=c1scc(-c2cccs2)n1/N=C/c1cc(OC)ccc1O	14	-3	15	-30	3	25
CCN(CC)c1ccc(NC(=O)C2=CCN(S(=O)(=O)c3ccc(F)cc3)CC2)c(C)c1	14	-4	8	-19	-21	44
Cc1cc(C(=O)OCC(=O)c2ccc3c(c2)NC(=O)CO3)c2ccccc2n1	.	0	-67	63*	2	37
CCOc1ncccc1C(=O)OCC(=O)Nc1c(C)cccc1C	.	0	5	-10	-4	-2
O=C(CSc1nc2ccccc2s1)NC(=O)NCc1ccco1	.	-2	-41	-25	13	54*
COc1cccc(C(=O)NC2CC3CCCC(C2)N3CC(=O)Nc2ccc(N(C)C)cc2)c1 (stereo not drawn)	.	0	-11	-45	2	34
C=C(C)C(=O)Nc1cccc(C2=NOC3(C2)C[C@H](C(N)=O)N(C(=O)c2ccccc2C(=O)c2ccccc2)C3)c1 (stereo partly drawn)	9	.	-26	-102	.	71*
Cc1cccc(Nc2ncccc2C(=O)NCc2cccs2)c1C	.	0	54*	6	5	15
COC(=O)c1cc(Nc2cc(C)c3c(O)cccc3n2)cc(C(=O)OC)c1	18	.	-9	-18	.	56*
Cc1ccc(NC(=O)c2cc(N3C(=O)C=CC3=O)ccc2N2CCOCC2)cc1Cl	9	-19	-53	11	14	56*
CCCOc1ccc(-c2c(C(=O)N/N=C/c3ccc(OC)cc3)nnn2-c2nonc2N)cc1	8	55*	-231	-27	-5	12
O=C1c2ccccc2C(=O)N1CCc1csc(-c2cccc(Cl)c2)n1	.	-2	59*	-7	6	8
CC(C)CNC(=O)c1c(N)n(/N=C/c2ccccn2)c2nc3ccccc3nc12	.	-7	-39	56*	5	23
CCN(CC)C(=O)CSc1nnc(-c2cccnc2)n1CCc1ccccc1	.	3	-5	-3	0	61*
SMILES	Biofilm kill mix	Bim-Mcl-1	Calpain2 inh	Mcl1 Bid PPI	Arbovirus inh	Mcl1 Noxa PPI
CC1CCN(CC(=O)NC(=O)NCc2ccccc2)CC1	14	-5	1	3	-2	-1
CSc1c(C#N)c(N)nc2sc(C(=O)c3ccc(Cl)c(Cl)c3)c(N)c12	15	.	12	52*	.	21
CNc1sc(C(=O)c2ccccc2F)c(N)c1-c1nc2ccccc2s1	.	0	-32	-33	10	86*
COc1ccc(NC(=O)Cc2ccccc2)cc1	19	0	-13	0	2	5
CCOC(=O)c1csc(NC(=O)c2ccc(C#N)cc2)n1	2	-3	-2	3	6	14
Cc1ccc(NC(=O)Cn2c(=O)n(CCCCC(=O)NCc3ccco3)c(=O)c3ccccc32)cc1	.	-1	37	-15	5	-8
COc1cc2c(cc1OC)CN(C1CC(=O)N(c3c(C)cccc3C)C1=O)CC2 (stereo not drawn)	12	3	-55	-9	-16	1
CCN1CCCc2cc(CN(CCN3CCOCC3)C(=S)Nc3ccc(OC)c(OC)c3)ccc21	9	-1	-60	-66	5	25
Cc1cc(S(=O)(=O)N2CCCOC2CNC(=O)C(=O)NCc2ccco2)ccc1F (stereo not drawn)	11	-1	-21	-12	1	6
COCCCNC(=O)CSc1ccsc1[N+](=O)[O-]	-3	0	-21	-32	-6	28
N#CC1=C(N)NC(SCC(=O)O)=C(C#N)C12CCCC2	.	0	6	-27	1	14
N#Cc1c(NC(=O)CSc2ncnc3sccc23)oc(-c2ccco2)c1-c1ccco1	.	3	-161	-35	-1	97*
O=C(NC(NC(=S)Nc1cc(Cl)ccc1Cl)C(Cl)(Cl)Cl)c1ccco1 (stereo not drawn)	.	-8	26	4	-18	6
COc1ccc(CNc2ncnc3c2[nH]c2cc(OC)c(OC)cc23)cc1	28	.	-17	-17	.	52*
CCN(CC)S(=O)(=O)c1ccc(C(=O)NCCc2ccccn2)cc1	20	-1	-13	-18	4	8
CN(C)S(=O)(=O)c1ccc(NC(=O)COc2ncnc3sccc23)cc1	13	-2	-55	-5	7	17
O=C(Nc1ccc(N2CCOCC2)cc1)Nc1ccc(Cl)c(Cl)c1	.	-131	-54	-21	-8	82*
COc1ccccc1OCC(O)Cn1c(=N)n(Cc2ccccc2)c2ccccc21 (stereo not drawn)	.	0	33	-9	-16	24
CCOC(=O)c1ccc(N=Nc2c(C)c(C#N)c(O)[nH]c2=O)cc1	10	-2	-101	-22	-10	88*
CCn1c(C2CCN(S(=O)(=O)c3ccc(OC)cc3)CC2)n[nH]c1=S	5	-4	-20	-52	6	-5
CCOc1cc(CNCC(C)C)c(Cl)cc1OCC(=O)Nc1ccccc1	12	2	-12	-15	-1	-1
COc1ccc(Cl)cc1C(=O)Nc1ccccc1N1CCN(C)CC1	.	0	-25	-8	-49	56*
COc1cccc(/C=N/NC(=O)c2ccc(COc3ccc(Cl)cc3Cl)o2)c1	.	0	-137	5	5	11

High-throughput results as filed in PubChem BioAssay.
